Results: ChEMBL document CHEMBL4392864, “Diketopiperazine-Type Alkaloids from a Deep-Sea-Derived Aspergillus puniceus Fungus and Their Effects on Liver X Receptor α” (J Nat Prod, 2019)
The source made the active and inactive calls. The rule behind the calls is not given here.

Columns and labels:
[1] = molecular target: L-lactate dehydrogenase A chain (Homo sapiens) (UniProt P00338); experiment: Inhibition of recombinant human LDHA expressed in Escherichia coli […] preincubated for 15 mins followed by substrate addition and measured after 60 mins
[2] = tested on: Colletotrichum gloeosporioides; experiment: Antifungal activity against Colletotrichum gloeosporioides HNM 1003 assessed as growth inhibition at 0.6 mM measured after 48 hrs by microbroth dilution method; assay type: functional; details: HNM 1003, 48 h, read-out: GI
How it was run: (§1)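 Fungi were grown on PDA plates for 6−8 days at 30 °C, then the mycelia were moved into PD medium and filtered through cotton to give a spore suspension. Each well held PD medium, sample from a 10 mg/mL DMSO stock at about 0.6 mM, and spores (1 × 10^6 CFU). DMSO served as the negative control. OD600 was read at 0 and 48 h at 28 °C and percent growth inhibition calculated.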

[3] = molecular target: T1, Oxysterols receptor LXR-alpha (Homo sapiens, UniProt Q13133); experiment: Transactivation of recombinant GAL4-fused human LXRalpha LBD (163 to 447 residues) expressed in human L02 cells measured after 24 hrs by luciferase reporter gene assay; assay type: cell-based
T1 sequence (Q13133 whole entry): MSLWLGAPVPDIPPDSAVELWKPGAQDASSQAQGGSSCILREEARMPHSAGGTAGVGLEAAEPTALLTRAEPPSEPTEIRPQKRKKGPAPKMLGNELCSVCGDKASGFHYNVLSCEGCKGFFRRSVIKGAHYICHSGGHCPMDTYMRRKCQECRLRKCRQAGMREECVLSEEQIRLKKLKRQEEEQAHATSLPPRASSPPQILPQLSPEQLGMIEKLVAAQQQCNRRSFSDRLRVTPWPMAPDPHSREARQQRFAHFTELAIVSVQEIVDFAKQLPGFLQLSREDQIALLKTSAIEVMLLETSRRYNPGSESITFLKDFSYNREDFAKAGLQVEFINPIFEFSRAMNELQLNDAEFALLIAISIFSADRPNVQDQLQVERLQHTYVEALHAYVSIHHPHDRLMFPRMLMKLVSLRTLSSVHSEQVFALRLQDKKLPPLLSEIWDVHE

[4] = molecular target: T2, Tyrosine-protein phosphatase non-receptor type 2 (Homo sapiens, UniProt P17706); experiment: Inhibition of recombinant human TCPTP expressed in Escherichia coli […] preincubated for 15 mins followed by substrate addition and measured after 60 mins
T2 sequence (P17706 whole entry): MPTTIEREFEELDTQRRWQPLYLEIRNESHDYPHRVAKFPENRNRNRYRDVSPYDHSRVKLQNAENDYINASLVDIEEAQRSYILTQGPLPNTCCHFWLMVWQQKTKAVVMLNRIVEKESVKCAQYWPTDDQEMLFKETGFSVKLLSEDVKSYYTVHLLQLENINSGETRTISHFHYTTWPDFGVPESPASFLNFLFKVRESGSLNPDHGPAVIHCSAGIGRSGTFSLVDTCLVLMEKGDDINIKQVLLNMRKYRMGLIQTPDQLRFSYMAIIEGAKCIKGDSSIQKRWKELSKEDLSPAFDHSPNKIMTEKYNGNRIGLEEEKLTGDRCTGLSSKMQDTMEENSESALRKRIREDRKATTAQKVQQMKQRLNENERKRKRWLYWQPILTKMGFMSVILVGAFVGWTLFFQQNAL
How it was run: (§2)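 Recombinant human phosphatases were expressed in E. coli and purified. Enzyme and compound were preincubated for 15 min at room temperature in pH 6.5 buffer (50 mM HEPES, 100 mM NaCl, 1 mM EDTA, 1 mM DTT). Buffer containing 50 mM pNPP was then added and the mix incubated for 60 min at 37 °C. Product p-nitrophenol was read at 405 nm. Assays were run in triplicate and IC50 derived.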

[5] = molecular target: Tyrosine-protein phosphatase non-receptor type 6 (Homo sapiens, UniProt P29350); experiment: Inhibition of recombinant human SHP1 expressed in Escherichia coli […] preincubated for 15 mins followed by substrate addition and measured after 60 mins; how it was run: as §2
Chain of Tyrosine-protein phosphatase non-receptor type 6 (P29350 whole entry): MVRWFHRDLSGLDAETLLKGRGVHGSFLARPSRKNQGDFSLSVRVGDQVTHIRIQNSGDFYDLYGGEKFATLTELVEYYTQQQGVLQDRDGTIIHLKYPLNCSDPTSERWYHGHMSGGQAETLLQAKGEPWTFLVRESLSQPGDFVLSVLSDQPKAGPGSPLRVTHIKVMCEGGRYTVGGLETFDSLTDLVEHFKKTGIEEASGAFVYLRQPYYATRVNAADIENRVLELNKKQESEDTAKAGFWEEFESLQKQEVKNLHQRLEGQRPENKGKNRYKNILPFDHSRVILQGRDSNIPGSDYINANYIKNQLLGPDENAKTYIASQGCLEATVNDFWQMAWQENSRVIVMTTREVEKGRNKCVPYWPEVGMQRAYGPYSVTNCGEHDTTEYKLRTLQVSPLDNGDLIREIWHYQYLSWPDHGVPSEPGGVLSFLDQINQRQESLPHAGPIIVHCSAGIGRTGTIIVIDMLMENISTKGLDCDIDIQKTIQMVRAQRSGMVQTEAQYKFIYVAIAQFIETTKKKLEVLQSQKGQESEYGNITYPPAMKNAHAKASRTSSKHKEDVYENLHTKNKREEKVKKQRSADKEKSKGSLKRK

[6] = molecular target: T3, Tyrosine-protein phosphatase non-receptor type 1 (Homo sapiens, UniProt P18031); experiment: Inhibition of recombinant human PTP1B expressed in Escherichia coli […] preincubated for 15 mins followed by substrate addition and measured after 60 mins; how it was run: as §2
T3 sequence (P18031 whole entry): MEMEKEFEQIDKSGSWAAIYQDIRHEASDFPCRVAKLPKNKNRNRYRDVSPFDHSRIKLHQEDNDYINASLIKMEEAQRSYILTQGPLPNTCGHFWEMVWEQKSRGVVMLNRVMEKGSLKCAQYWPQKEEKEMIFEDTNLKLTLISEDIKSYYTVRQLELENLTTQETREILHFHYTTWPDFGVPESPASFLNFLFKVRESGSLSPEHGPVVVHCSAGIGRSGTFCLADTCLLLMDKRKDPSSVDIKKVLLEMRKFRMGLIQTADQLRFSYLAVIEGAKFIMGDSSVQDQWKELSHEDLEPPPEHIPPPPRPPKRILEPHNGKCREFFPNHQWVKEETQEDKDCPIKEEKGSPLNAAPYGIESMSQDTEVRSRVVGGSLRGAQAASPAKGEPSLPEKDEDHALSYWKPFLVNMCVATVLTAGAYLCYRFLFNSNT

[7] = molecular target: T4, Tyrosine-protein phosphatase non-receptor type 9 (Homo sapiens, UniProt P43378); experiment: Inhibition of recombinant human MEG2 expressed in Escherichia coli […] preincubated for 15 mins followed by substrate addition and measured after 60 mins; how it was run: as §2
T4 sequence (P43378 whole entry): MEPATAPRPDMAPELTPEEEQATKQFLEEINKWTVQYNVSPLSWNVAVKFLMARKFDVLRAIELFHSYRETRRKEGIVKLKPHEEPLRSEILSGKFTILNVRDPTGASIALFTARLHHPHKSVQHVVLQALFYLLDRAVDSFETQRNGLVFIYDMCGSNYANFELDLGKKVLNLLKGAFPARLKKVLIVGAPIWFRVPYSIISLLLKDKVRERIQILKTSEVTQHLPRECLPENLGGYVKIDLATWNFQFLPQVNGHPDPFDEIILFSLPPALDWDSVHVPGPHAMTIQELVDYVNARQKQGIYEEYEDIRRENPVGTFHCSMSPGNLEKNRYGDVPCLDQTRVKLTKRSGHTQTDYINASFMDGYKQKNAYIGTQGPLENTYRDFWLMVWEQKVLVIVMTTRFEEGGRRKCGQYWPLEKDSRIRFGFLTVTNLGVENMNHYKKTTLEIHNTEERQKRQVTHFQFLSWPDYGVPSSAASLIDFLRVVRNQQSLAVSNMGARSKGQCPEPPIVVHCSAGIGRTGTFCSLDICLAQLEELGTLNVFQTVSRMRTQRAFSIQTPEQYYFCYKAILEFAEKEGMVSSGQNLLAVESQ

[8] = tested on: Curvularia australiensis; experiment: Antifungal activity against Curvularia australiensis BY01 assessed as growth inhibition at 0.6 mM measured after 48 hrs by microbroth dilution method; assay type: functional; details: BY01, 48 h, read-out: GI; how it was run: as §1
[9] = molecular target: Indoleamine 2,3-dioxygenase 1 (Homo sapiens, UniProt P14902); experiment: Inhibition of recombinant human IDO1 expressed in Escherichia coli […] preincubated for 15 mins followed by substrate addition and measured after 60 mins
Chain of Indoleamine 2,3-dioxygenase 1 (P14902 whole entry): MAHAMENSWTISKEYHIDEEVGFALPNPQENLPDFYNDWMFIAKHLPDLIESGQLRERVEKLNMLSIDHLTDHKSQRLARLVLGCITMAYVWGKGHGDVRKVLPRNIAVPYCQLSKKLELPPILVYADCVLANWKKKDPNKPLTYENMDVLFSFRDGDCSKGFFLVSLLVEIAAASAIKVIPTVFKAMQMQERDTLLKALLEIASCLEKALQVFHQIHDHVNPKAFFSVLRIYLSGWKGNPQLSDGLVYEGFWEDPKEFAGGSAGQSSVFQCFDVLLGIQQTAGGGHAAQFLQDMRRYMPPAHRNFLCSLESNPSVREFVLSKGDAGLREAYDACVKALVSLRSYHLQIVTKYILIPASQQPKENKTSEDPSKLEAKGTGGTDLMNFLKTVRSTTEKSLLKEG

[10] = molecular target: T5, Tyrosine-protein phosphatase non-receptor type 11 (Homo sapiens, UniProt Q06124); experiment: Inhibition of recombinant human SHP2 expressed in Escherichia coli […] preincubated for 15 mins followed by substrate addition and measured after 60 mins; how it was run: as §2
T5 sequence (Q06124 whole entry): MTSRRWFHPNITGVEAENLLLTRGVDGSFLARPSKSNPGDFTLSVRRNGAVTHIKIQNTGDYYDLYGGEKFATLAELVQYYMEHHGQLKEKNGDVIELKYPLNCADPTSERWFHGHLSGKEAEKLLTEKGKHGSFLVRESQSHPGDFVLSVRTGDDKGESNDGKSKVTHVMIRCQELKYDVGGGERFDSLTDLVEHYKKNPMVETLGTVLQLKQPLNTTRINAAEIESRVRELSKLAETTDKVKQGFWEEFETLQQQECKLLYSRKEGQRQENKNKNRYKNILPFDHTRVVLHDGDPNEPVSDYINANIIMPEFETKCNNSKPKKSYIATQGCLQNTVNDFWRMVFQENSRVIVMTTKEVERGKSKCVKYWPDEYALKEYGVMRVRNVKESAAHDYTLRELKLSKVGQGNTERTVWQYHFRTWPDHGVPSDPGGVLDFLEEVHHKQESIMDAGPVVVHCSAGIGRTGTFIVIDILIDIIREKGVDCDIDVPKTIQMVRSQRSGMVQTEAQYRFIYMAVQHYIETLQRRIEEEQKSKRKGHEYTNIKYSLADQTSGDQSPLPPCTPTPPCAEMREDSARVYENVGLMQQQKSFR

[11] = tested on: Fusarium oxysporum; experiment: Antifungal activity against Fusarium oxysporum HNM 1003 assessed as growth inhibition at 0.6 mM measured after 48 hrs by microbroth dilution method; assay type: functional; details: HNM 1003, 48 h, read-out: GI; how it was run: as §1
[12] = tested on: Pyricularia oryzae; experiment: Antifungal activity against Pyricularia oryzae HNM 1003 assessed as growth inhibition at 0.6 mM measured after 48 hrs by microbroth dilution method; assay type: functional; details: HNM 1003, 48 h, read-out: GI

For `CC[C@@H](C)C1=C2N=C3OC=CC=C[C@]3(OC)C(=O)N2[C@@H](Cc2ccccc2)C(=O)N1`, the inhibition [1] was “inactive”, the inhibition of growth at 600 µM [2] was less than 50% and the EC50 [3] was 41 µM. For the same compound, the IC50 [4] was 14 to 87 µM, the IC50 [5] was 14 to 87 µM and the IC50 [6] was 14 to 87 µM. For the same compound, the IC50 [7] was 14 to 87 µM, the inhibition of growth at 600 µM [8] was less than 50% and the IC50 [9] was 14 to 87 µM. For the same compound, the IC50 [10] was 14 to 87 µM, the inhibition of growth at 600 µM [11] was less than 50% and the inhibition of growth at 600 µM [12] was less than 50%.
